The values below come from ChEMBL document CHEMBL4513216, “Probing the Open Global Health Chemical Diversity Library for Multistage-Active Starting Points for Next-Generation Antimalarials” (ACS Infect Dis, 2020).

A short description of this series: Toxicity liver stage against HepG2, at 10uM. The format is cell-based. Also on record: test concentration 10 uM, cell line HepG2-A16-CD81EGFP. The conditions noted are these: human, HepG2-A16-CD81EGFP cells; read-out: INHIBITION
The procedure, abridged: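 Uninfected HepG2-A16-CD81EGFP cells, 3 × 10^3 per well, 1536-well, plated on prespotted compound at 10 μM final, parasite-free screening media added to match infected plates; puromycin 10 μM positive, DMSO 0.5% negative; run in parallel with 48 h PbLuc assay at 37 °C, 5% CO2; viability by CellTiter-Glo luminescence, normalized to controls.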
As to `CC(C)(C)SCC(=O)NC(C)(C(N)=O)c1cccc(Cl)c1` (stereo not given), the cytotoxicity at 10 µM is 1.61%.
The result for `CCN(CC(=O)Nc1c(C)n[nH]c1C)CC(O)c1ccc(C)cc1` (stereo not given) reads -2.86%; that for `CN1CCn2c(-c3cccc(F)c3)cnc2C12CCN(CC1CC1)CC2`, 8.13%; that for `COCCC(=O)N1CCN(CC2CC2)c2nc(C)ccc2C1`, 9.88%.
Regarding `CN1CCCC1CNC(=O)CCCOc1ccc(Br)cc1` (stereo not given), the cytotoxicity at 10 µM was -7.69%.
With `NC(=O)CC1CCN(S(=O)(=O)N2CCCC2c2ccco2)CC1` (stereo not given), the cytotoxicity at 10 µM stood at 3.82%.
For `OCCOc1ccccc1CN1CCCC(O)(CO)C1` (stereo not given), the cytotoxicity at 10 µM is -38.7%.
Take `CC(C)c1nccc([C@@H]2C[C@@H]3CCN(Cc4ccoc4)C[C@H]3O2)n1`: the cytotoxicity at 10 µM is -7.47%.
As for `CC(=O)N1CCN([C@@H]2CN(C(=O)Cc3ccccc3C)C[C@H]2O)CC1`, the figure is -6.94%; as for `CC(c1ccncn1)N(C)S(=O)(=O)NCc1ccccc1` (stereo not given), -81.5%; as for `CC(CN1CCCC1)C(=O)NCC1CCN(c2cnn(C)c(=O)c2)CC1` (stereo not given), 0.301%.
As for `CCN(CC)c1ccc(CNC(=O)c2cnccn2)cn1`, the figure is -104%; as for `c1cnc(N2CCC3(CC2)CN(CC2CC2)c2ccccc23)nc1`, 19.9%; as for `CN(C(=O)c1cn(C)cn1)[C@@H]1CCC[C@@H](Oc2ccccc2)[C@@H]1O`, 23%.
On to `CCC(CNC(=O)c1ccc(=O)[nH]n1)N1CCc2ccccc2C1` (stereo not given), for which the cytotoxicity at 10 µM is -7.9%.
For `Cc1cccc(S(=O)(=O)N2Cc3c(CN(C)C)nn(C)c3C2)c1`, the cytotoxicity at 10 µM was -0.53%.
In the case of `C[C@@H]1CN(C(=O)C2(Cn3cccn3)CC2)CC[C@@]1(O)C1CC1`, the cytotoxicity at 10 µM was -2.6%.
Regarding `Cc1cnn(C2CCCN(C(=O)Cc3n[nH]c4ccccc34)C2)c1` (stereo not given), the cytotoxicity at 10 µM is -6.8%.
`CN1CCC(N(C)CCC(=O)N2CCC(Cc3ccc(F)cc3)CC2)C1` (stereo not given): the cytotoxicity at 10 µM is -1.9%.
Regarding `CCc1ccc(CN(C)C(=O)c2cnc3c(c2)nc(N)n3CC)nc1`, the cytotoxicity at 10 µM is -5.55%.
The result for `CCNC(=O)C1CCN(c2nccc(C3CCCC3)n2)C1` (stereo not given) reads -5.6%; that for `N#Cc1ccc(N2CCN(c3nccs3)CC2)nc1`, 31%; that for `CC(C)N1[C@H](CN2CCCC2)C[C@@H]2CN(Cc3ccoc3)CC[C@@H]21`, -157%.
As for `Cc1cc(NCCNS(C)(=O)=O)nc2cc3c(cc12)CCC3`, the figure is 2.9%; as for `O=C1CCCN1Cc1nnc2n1CCN(Cc1ccco1)CC2`, 3.39%; as for `CCc1ncc(C(=O)N2CCN(c3nc(C)cc(OC)n3)CC2)s1`, 1.1%.
As for `Cc1cccc(C(Nc2nccc(C)n2)C2CC2)n1` (stereo not given), the figure is -2.67%; as for `CC(C)c1cc(N2CCC(C(C)N3CCCC3)CC2)n2nccc2n1` (stereo not given), -1.86%; as for `CCCN1CCC[C@]2(CCC(=O)N2Cc2ccncc2)[C@H]1CC`, -1.16%.
As for `Cc1nc(CN(C)C2CCCN(Cc3noc(C4CC4)n3)C2)oc1C` (stereo not given), the cytotoxicity at 10 µM was -2.34%.
In the case of `Cc1ccc(C(=O)NCCNCC2CNc3ccnn3C2)cc1` (stereo not given), the cytotoxicity at 10 µM was 7.41%.
For the compound `O=C(NCCc1ccccc1)C1CCCN(c2ccc3nncn3n2)C1` (stereo not given), the cytotoxicity at 10 µM was 25.9%.
The result for `Cc1cccc(=O)n1CCCNc1nc(N(C)C)nc2c1CCNCC2` reads -10.2%; that for `Cc1ccc2cc(C3(O)CCN(C(=O)[C@@H]4CCCCN4)CC3)ccc2n1`, -0.456%; that for `c1ccc2cc(OCCN3CCOC(Cn4cncn4)C3)ccc2c1` (stereo not given), 4.6%.
As for `O=C(Nc1cc(-c2ccccc2)on1)N1CC[C@H](O)C1`, the cytotoxicity at 10 µM amounted to 4.98%.
For the compound `CC(C)Nc1oc(-c2ccc(S(=O)(=O)N(C)C)o2)nc1C#N`, the cytotoxicity at 10 µM was -11.6%.
In the case of `CCCn1nc(C)c(C(=O)N(C)[C@@H]2CC[C@@H](N3CCCC3)[C@@H]2O)c1C`, the cytotoxicity at 10 µM was 2.28%.
Consider `CCC(C)Oc1ccc(CNCCNC(C)=O)cc1OC` (stereo not given), for which the cytotoxicity at 10 µM is -8.09%.
The result for `Cc1ccc2cc(CNCCCN3CCOCC3)c(=O)[nH]c2c1` reads -0.336%; that for `CN(C(=O)CCNC(=O)C1COc2ccccc21)c1ccccc1` (stereo not given), -7.53%.
As for `Cc1cc(C(C)(O)CNC(=O)CCn2ccnc2C(C)C)c(C)o1` (stereo not given), the cytotoxicity at 10 µM came out at 4.27%.
`CNC(=O)CNC(=O)Nc1cc(-c2ccccc2)ns1`: the cytotoxicity at 10 µM is 22%.
Consider `O=C1NCC(c2ccc(F)cc2)Cc2[nH]c(CCN3CCCC3)nc21` (stereo not given), for which the cytotoxicity at 10 µM is -0.65%.
The result for `O=C1CC[C@H]2CN(c3ncc(F)cn3)CC[C@H]2N1CCc1c[nH]cn1` reads 3.96%.
Turning to `NC(=O)NC(=O)CCN1C(=O)CC(Cc2ccc(F)cc2)C1=O` (stereo not given), the cytotoxicity at 10 µM was -0.327%.
In the case of `Cc1cnn(C2CCCN(C(=O)CCCn3ccnc3C)C2)c1` (stereo not given), the cytotoxicity at 10 µM is -18.3%.
The result for `Cn1c(CN2CCOCC2)cc(=O)c(O)c1CN1CCCCC1` reads -3.15%; that for `CC(C)N(C)S(=O)(=O)N(Cc1cccs1)Cc1cccs1`, -45.2%; that for `CCc1n[nH]c(C2CN(C(=O)c3cnc[nH]3)CCO2)n1` (stereo not given), -0.481%.
With `O=C(N1CCOCC1)N1CCC2(CCNC2)C1` (stereo not given), the cytotoxicity at 10 µM was -2.89%.
Turning to `CCCc1nnc(NC2CCN(C3CCCC3)CC2)o1`, the cytotoxicity at 10 µM is -2.66%.
Regarding `CN(Cc1ccco1)Cc1ccccc1CNC(=O)c1c[nH]nn1`, the cytotoxicity at 10 µM is -2.89%.
The result for `Cc1cc(C)n(C2CCCN(C(=O)CCCNc3ncccn3)C2)n1` (stereo not given) reads 5.15%.
With `O=C(CCn1ccc2ccccc21)N1CCN(Cc2cccnc2)CC1`, the cytotoxicity at 10 µM stood at 0.951%.
For the compound `CNC(=O)[C@H]1C[C@@H]2CN(c3cc(OC)ncn3)C[C@@H]2N1C(C)C`, the cytotoxicity at 10 µM was -8.84%.
As for `O=C(Cc1csc(-c2ccccc2)n1)N[C@@H](C(=O)O)c1ccccc1`, the figure is 6.56%.
The result for `OC(CNCCn1cccn1)COc1cccc(C(F)(F)F)c1` (stereo not given) reads -19.7%; that for `COCCn1ccnc1-c1cc(CN2CCCCC2)cs1`, -151%; that for `COc1ccc(OC)c(CN(Cc2ccco2)Cc2[nH]cnc2C)c1`, -2.51%.
On to `Cc1cnc(CCNc2cccc(CC3CCCNC3)n2)s1` (stereo not given), for which the cytotoxicity at 10 µM was -3.02%.
For `O=S(=O)(Cc1ccccc1CN1CCOCC(O)C1)c1ccccc1` (stereo not given), the cytotoxicity at 10 µM was -22.8%.
As for `Cc1nn(C)c(C)c1-c1ccnc(N(C)Cc2nc(C(C)C)no2)n1`, the cytotoxicity at 10 µM was 20.6%.
As for `CCO[C@@H]1CCN(C(=O)N(C)C)[C@@H]1Cc1cnn(C)c1`, the figure is -73.4%.
With `CN(C)Cc1ccnc(C2CCCN2Cc2cc[nH]n2)n1` (stereo not given), the cytotoxicity at 10 µM is -0.902%.
On to `COc1c(Cl)cc(C(=O)NCc2n[nH]c(C)n2)cc1Cl`, for which the cytotoxicity at 10 µM turned out to be 1.42%.
Turning to `CC(=O)N1[C@@H](C(=O)NCC2CC2)C[C@@H]2CN(Cc3nccs3)C[C@@H]21`, the cytotoxicity at 10 µM is 1.7%.
As for `Cc1nnc(CNC(=O)C2CSCCC(=O)N2)o1` (stereo not given), the figure is -10.1%.
Take `CCN(Cc1nonc1C)C(=O)c1ccc(Br)o1`: the cytotoxicity at 10 µM came out at 0.621%.
In the case of `CN(Cc1ccc(F)cc1C#N)CC(F)(F)F`, the cytotoxicity at 10 µM is 4.28%.
As for `CN1CCN(C(=O)c2cn3ccsc3n2)[C@H]2CS(=O)(=O)C[C@H]21`, the cytotoxicity at 10 µM is -1.27%.
As to `CCC(Sc1ncc(CO)n1C)c1ccccc1` (stereo not given), the cytotoxicity at 10 µM was -45.3%.
Consider `COc1ccccc1-n1nc(-c2ccco2)n(CC(=O)NC(C)C)c1=O`, for which the cytotoxicity at 10 µM came out at 2.57%.
Take `OC(CN1CCN(Cc2nc(C3CC3)no2)CC1)c1ccccc1` (stereo not given): the cytotoxicity at 10 µM was -10.9%.
For the compound `Cc1cc(N2CCC(NS(C)(=O)=O)CC2)nc(C(C)C)n1`, the cytotoxicity at 10 µM is -3.36%.
The result for `O=C(NCc1nnc2n1CCC2)NCC1(c2cccc(F)c2)CC1` reads -6.03%; that for `O=C(CN1CCC(c2ccnn2CCO)CC1)NCc1cccs1`, -10.4%.
On to `CN(C(=O)c1ccc[nH]1)C1CCC(NC(=O)OC(C)(C)C)CC1` (stereo not given), for which the cytotoxicity at 10 µM was -11.9%.
With `CC(C)(C(=O)NCC1CCN(Cc2ccccn2)C1)c1ccccc1` (stereo not given), the cytotoxicity at 10 µM is -3.09%.
As to `Cc1ccc(CN2CCN(c3ncccc3Cl)CC2CCO)cc1` (stereo not given), the cytotoxicity at 10 µM was -1.04%.
With `O=C(NC1CCCN(CCc2ccccc2)C1)c1cnccn1` (stereo not given), the cytotoxicity at 10 µM stood at 7.95%.
In the case of `CC(=O)NC1CCCN(C(=O)NCCOc2ccc3c(c2)OCO3)C1` (stereo not given), the cytotoxicity at 10 µM was -31%.
As for `O=C(CCc1nc(Cl)n[nH]1)N1C[C@@H](CN2CCCCCC2)[C@@H](CO)C1`, the figure is 0.152%.
As for `O=S(=O)(NCc1ccc(S(=O)(=O)N2CCCC2)s1)c1ccc(F)cc1Cl`, the cytotoxicity at 10 µM is -39.9%.
The result for `CCc1n[nH]c(C2CN(Cc3nccn3CC)CCO2)n1` (stereo not given) reads -1.85%.
In the case of `Cn1cc(C[C@H]2[C@H](O)CCN2C(=O)C2CCOCC2)cn1`, the cytotoxicity at 10 µM came out at 13%.
Consider `CN(C)Cc1cnc2n1CCN(C(=O)C1CC=CC1)CC2`, for which the cytotoxicity at 10 µM was -81.3%.
`COCCN1CCC(c2ncc(C(=O)N3CCOCC3)c(C)n2)CC1`: the cytotoxicity at 10 µM was found to be 1.36%.
As to `Cc1sc2nc(C(F)(F)F)nc(N3CCC(NS(C)(=O)=O)CC3)c2c1C`, the cytotoxicity at 10 µM is -17%.
With `CC(C)n1cc(C(=O)NCCN(C)C)c2n[nH]c(=O)c-2c1`, the cytotoxicity at 10 µM was determined as 9.06%.
Consider `CC(C)C(=O)N(C)CC(=O)Nc1ccc(Br)cn1`, for which the cytotoxicity at 10 µM is -6.22%.
Take `O=C(c1cc(Br)ccc1-n1cnnn1)N1CCCCC1`: the cytotoxicity at 10 µM was -1.25%.
As for `CC(C(=O)Nc1ccc(Cl)cn1)n1ccc(C(F)(F)F)n1` (stereo not given), the figure is 17.6%; as for `CC(C)c1nc(CN2CCN(CC3CCCO3)CC2)cs1` (stereo not given), -1.52%.
For `CN1CCN(S(=O)(=O)c2ccc(C(=O)N3CC[C@@H](O)C3)cc2)CC1=O`, the cytotoxicity at 10 µM was 2.7%.
